HUVEC prolif 384 – inhibitors of HUVEC proliferation, primary screen, cell-based, 384-well; AID 648, 2007; viability, % at 10 µM (by protocol); hit rate 1.1% among 86,000; CellTiter-Glo luminescence, 72 h; hits give low values;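 active means viability at or below 30%; inactive means viability above 30%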;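 further: 100% = median luminescence of DMSO-only cell control wells on each plate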
HCT116 bCat-KO – primary screen for growth suppressors in beta-catenin knockout HCT116 cells (colon tumor, human). HCT116 beta-catenin knockout viability, CellTiter-Glo, 60 h; hits give low values. viability, % at 10 µM. hit rate 1.5% among 140,000. AID 818, 2007;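 active means viability at or under a set limit, the compound median less 4 SD, cut at about 6% in these data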;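 further: 0% = Hyamine 1622 control at 20 µM and 100% = untreated cell control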
H69AR growth 86K – proliferation blockers of H69AR lung cancer cells, primary screen, cell-based, human, 86K library. AID 598, 2007. hit rate 6% among 85,000. H69AR lung tumor viability, ATP luminescence, 72 h; hits give low values. viability, % at 10 µM;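 active means viability at or below 40%; inactive means viability above 40%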;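 further: multidrug resistant small cell line overexpressing MRP-1 efflux transporter; 100% = mean luminescence of untreated control wells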
PTEN del growth – growth suppression of PTEN-null HCT116, primary screen, cell-based, CellTiter-Glo | hit rate 1.2% among 140,000 | AID 827, 2007 | HCT116 PTEN-null viability, 60 h; hits give low values | viability, % at 10 µM;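 active means viability at or below a set limit, 4 SD under the median of all tested compounds, cut at about 3.7% in these data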;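 further: PTEN knockout HCT116 line with beta catenin targeted HCT116 as companion control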
Fibroblast inh – antiproliferative effect on LL 47 fibroblasts – human, LL 47 cells, CellTiter-Glo luminescence, primary screen. hit rate 1.1% among 85,000. viability, % at 10 µM. LL 47 human lung fibroblast viability, ATP luminescence; hits give low values. AID 719, 2007;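 active means viability at or below 50% in the single dose screen; inactive means viability above 50%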;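 further: compound exposure lasted 72 h before the ATP readout; 100% = median luminescence of untreated cell-only wells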
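Material: human lung fibroblast line LL 47, low passage; Evaluation: viability percentage against median untreated-cell control; Buffer or medium: 15% FBS in IMEM; Incubation: 72 h compound exposure at 37 °C after overnight plating; Dosing: 0.1% DMSO in all compound wells; Measured by: CellTiter-Glo luminescence.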
Cav32 inh – Cav3.2 calcium influx blockers – cell-based, Fluo-4 calcium fluorescence, FDSS, MLSMR library, primary screen; Voltage-dependent T-type calcium channel subunit alpha-1H (Homo sapiens), O95180; Cav3.2-expressing cells; hits give low values; B-score at 10 µM; hit rate 4% among 100,000;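 active means single-dose well whose peak fluorescence ratio is a statistical outlier from its plate by either plate-standardised score or position-corrected B-score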
Target sequence (O95180 whole entry, looked up): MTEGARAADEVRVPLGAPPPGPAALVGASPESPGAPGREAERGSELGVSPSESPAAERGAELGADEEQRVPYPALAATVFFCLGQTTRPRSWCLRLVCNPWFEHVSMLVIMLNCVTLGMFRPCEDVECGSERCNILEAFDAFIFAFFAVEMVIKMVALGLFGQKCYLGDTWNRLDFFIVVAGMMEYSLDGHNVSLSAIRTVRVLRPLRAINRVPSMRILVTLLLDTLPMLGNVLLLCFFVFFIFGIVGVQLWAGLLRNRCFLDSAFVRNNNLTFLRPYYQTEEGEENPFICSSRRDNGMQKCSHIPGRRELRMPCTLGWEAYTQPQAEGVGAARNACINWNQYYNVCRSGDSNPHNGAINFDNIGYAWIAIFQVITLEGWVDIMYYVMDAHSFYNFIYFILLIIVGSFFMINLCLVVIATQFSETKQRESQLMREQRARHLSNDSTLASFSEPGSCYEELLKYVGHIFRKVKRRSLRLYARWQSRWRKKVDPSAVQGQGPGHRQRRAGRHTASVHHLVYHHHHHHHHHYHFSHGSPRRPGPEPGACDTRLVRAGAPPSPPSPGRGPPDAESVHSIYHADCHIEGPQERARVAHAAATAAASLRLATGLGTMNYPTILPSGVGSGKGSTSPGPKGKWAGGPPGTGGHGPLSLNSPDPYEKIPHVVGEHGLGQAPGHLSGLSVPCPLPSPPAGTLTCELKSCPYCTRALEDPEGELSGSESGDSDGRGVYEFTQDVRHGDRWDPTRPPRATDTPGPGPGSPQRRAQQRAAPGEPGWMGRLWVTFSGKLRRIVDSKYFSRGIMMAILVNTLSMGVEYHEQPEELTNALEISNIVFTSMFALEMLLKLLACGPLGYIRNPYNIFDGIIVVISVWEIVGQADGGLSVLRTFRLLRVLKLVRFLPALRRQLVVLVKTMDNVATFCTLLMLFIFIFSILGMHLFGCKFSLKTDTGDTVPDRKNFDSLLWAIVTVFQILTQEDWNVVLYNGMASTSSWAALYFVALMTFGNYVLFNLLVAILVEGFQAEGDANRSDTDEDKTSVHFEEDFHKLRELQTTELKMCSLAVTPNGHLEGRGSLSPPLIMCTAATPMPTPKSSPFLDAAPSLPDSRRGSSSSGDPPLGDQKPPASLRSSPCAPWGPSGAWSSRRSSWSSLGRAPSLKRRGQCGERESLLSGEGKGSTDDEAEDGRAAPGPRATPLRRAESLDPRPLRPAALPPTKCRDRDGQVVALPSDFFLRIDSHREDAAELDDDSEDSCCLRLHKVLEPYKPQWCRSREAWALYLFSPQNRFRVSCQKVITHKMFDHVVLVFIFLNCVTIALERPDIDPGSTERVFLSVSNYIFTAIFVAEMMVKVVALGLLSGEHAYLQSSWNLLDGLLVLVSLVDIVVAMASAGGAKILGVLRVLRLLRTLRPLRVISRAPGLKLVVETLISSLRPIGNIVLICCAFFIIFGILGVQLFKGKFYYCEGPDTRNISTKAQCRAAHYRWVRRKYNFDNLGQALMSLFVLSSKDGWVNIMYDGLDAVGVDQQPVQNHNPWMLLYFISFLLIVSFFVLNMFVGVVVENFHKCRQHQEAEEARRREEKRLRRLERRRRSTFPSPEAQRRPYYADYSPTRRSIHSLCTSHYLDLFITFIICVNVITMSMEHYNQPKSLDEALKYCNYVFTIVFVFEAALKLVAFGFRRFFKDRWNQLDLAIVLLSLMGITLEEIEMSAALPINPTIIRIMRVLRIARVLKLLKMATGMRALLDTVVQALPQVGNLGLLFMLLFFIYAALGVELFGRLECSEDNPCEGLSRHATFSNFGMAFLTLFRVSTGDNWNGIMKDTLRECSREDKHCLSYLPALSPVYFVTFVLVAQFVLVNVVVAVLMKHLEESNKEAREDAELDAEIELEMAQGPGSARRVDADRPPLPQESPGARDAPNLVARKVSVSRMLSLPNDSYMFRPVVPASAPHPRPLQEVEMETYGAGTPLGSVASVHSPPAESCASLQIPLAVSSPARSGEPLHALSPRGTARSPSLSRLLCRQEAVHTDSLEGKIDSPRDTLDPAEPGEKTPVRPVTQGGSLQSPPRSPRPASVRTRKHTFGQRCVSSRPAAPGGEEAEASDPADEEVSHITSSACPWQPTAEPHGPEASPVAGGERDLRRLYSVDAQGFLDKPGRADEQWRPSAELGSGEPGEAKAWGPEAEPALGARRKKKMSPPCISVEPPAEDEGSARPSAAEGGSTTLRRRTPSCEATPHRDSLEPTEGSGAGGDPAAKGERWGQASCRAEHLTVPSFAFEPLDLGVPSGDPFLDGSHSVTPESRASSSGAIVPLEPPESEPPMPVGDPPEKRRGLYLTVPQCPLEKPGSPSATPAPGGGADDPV
* = called active by the depositor; nt = not tested or not shown. The list is not random: actives were taken first. Their share in the collection is about 7.1%.

SMILES | HUVEC prolif 384 | HCT116 bCat-KO | H69AR growth 86K | PTEN del growth | Fibroblast inh | Cav32 inh
CCC(=O)N1CCN(c2ccc(NC(=O)c3ccco3)cc2)CC1 | 86.6 | 58.4 | 99.1 | 42.7 | 92.9 | -0.456
CC(C)(C)C1CCc2c(sc(NC(=O)c3ccco3)c2C(N)=O)C1 (centres undefined) | 75.5 | 41.5 | 38.7* | 50.6 | 59.3 | 0.717
O=C(COc1ccc2ccccc2c1)Nc1cccc2cccnc12 | 89.0 | 84.6 | 113.7 | 84.4 | 115.2 | -1.35
CCN(CC)S(=O)(=O)c1cccc(C(=O)Nc2ccc(Cl)cn2)c1 | 86.2 | 65.7 | 78.1 | 59.6 | 89.3 | -3.39
Cc1ccc(N=C(NOCc2ccc(Cl)cc2Cl)c2nonc2N)c(C)c1 | 91.8 | 42.4 | 65.8 | 53.6 | 82.9 | -1.07
CCOC(=O)c1[nH]c2ccc(OC)cc2c1NC(=O)CN1CCSCC1 | 89.0 | 100.9 | 81.9 | 101.1 | 98.0 | 0.638
Cc1nc2c(-c3ccc(F)cc3)c(C)nn2c(C)c1CCC(=O)N1CCC(Cc2ccccc2)CC1 | 73.3 | 58.5 | 86.4 | 74.2 | 99.0 | -6.24*
CC(=O)N1CCN(c2ccccc2NC(=O)COc2ccc(Cl)cc2Cl)CC1 | 92.2 | 77.9 | 56.8 | 61.3 | 84.1 | -4.73*
COc1ccc(Cl)cc1NC(=O)CCc1ccccc1 | nt | 83.5 | nt | 78.1 | nt | -4.59*
CCNC(=O)c1sc(=S)n(CC)c1N | nt | 96.0 | nt | 93.1 | nt | 0.157
CCOC(=O)C1=C(SCC(=O)Nc2ccccc2)NC(=O)C(C#N)C12CCCCC2 (centres undefined) | 98.5 | 76.6 | 73.0 | 92.3 | 90.0 | -4.13*
CCCN(CCC)C(=O)CC(c1ccccc1)c1cc(C)ccc1O (centres undefined) | 96.3 | 80.0 | 78.2 | 72.7 | 97.4 | -5.93*
CCCc1cc(=O)[nH]c(SCc2cc(Cl)ccc2OC(F)F)n1 | 100.9 | 102.9 | 87.0 | nt | 98.8 | -2.47
N#Cc1cc(-c2ccc(Cl)cc2)cn(Cc2c(Cl)cccc2Cl)c1=O | nt | 62.3 | nt | 56.5 | nt | 0.64
Cc1csc(NC(=O)c2cccc(Cn3nc(C)c(Br)c3C)c2)n1 | 93.3 | 88.4 | 89.5 | 79.2 | 99.7 | -3.7*
O=C1NC(c2ccc(-c3ccccc3[N+](=O)[O-])o2)C(C(=O)c2ccccc2)C(O)(C(F)(F)F)N1 (centres undefined) | nt | 86.2 | nt | 80.0 | nt | nt
Cc1ccc(NC(=O)N2CCC(O)(c3ccc(Cl)cc3)CC2)cc1 | 90.5 | 102.8 | 79.4 | 85.5 | 103.5 | -4.27*
Cc1cc(=O)[nH]c2c1cnn2Cc1ccccc1 | 101.5 | 87.4 | 101.2 | 90.3 | 100.3 | 0.371
O=C(Nc1ccc2c(c1)OCCO2)c1cc2sccc2n1Cc1ccccc1 | 91.4 | 41.9 | 82.2 | 38.6 | 97.8 | -5.58*
COC(=O)CCN(C1CCCCC1)S(=O)(=O)c1ccc(S(=O)(=O)NC2CCCCC2)cc1 | 78.5 | 78.7 | 90.0 | 65.3 | 91.0 | -5.86*
c1ccc(Cc2nnc(-c3ccccc3)o2)cc1 | 32.3 | 59.3 | 92.3 | 58.5 | 9.6* | -5.45*
CCOC(=O)c1cccc2c(=O)c(C(=O)c3ccc(Cl)cc3)c(C(=O)OC)[nH]c12 | nt | 101.9 | nt | 101.6 | nt | nt
CCOC(=O)c1c(NC(=O)COc2cccc3c2CCN(CC)C3=O)sc2c1CCC2 | nt | 83.5 | nt | 78.2 | nt | nt
O=C(CC(SCCO)c1ccc(F)cc1)c1ccco1 (centres undefined) | nt | 4.0* | nt | 2.5* | nt | 0.61
COc1ccc(OC)c(C(=O)c2coc3ccc(O)cc23)c1 | 77.9 | 97.5 | 24.1* | 105.6 | 98.6 | -4.68*
SMILES | HUVEC prolif 384 | HCT116 bCat-KO | H69AR growth 86K | PTEN del growth | Fibroblast inh | Cav32 inh
O=C(N/N=C\c1cc(Cl)ccc1O)c1ccc(S(=O)(=O)N2CCCCC2)cc1 | nt | 8.9 | nt | 5.7 | nt | nt
COc1cnn(-c2ccccc2)c(=O)c1SCc1ccc(Cl)cc1Cl | nt | 68.2 | nt | 67.1 | nt | -4.05*
COc1ccc(OCC(=O)N2CCN(c3cccc(Cl)c3)CC2)cc1 | 94.6 | 71.2 | 93.1 | 70.5 | 106.7 | -4.53*
O=C(O)CCN1C(=O)C(=C2CCCCCC2)SC1=S | 86.2 | 96.9 | 89.6 | 94.9 | 102.3 | 2.24
CCC(CC)c1nnc(NC(=O)c2cc(C(=O)OC)cc([N+](=O)[O-])c2)s1 | nt | 89.3 | nt | 90.8 | nt | nt
COC(=O)CSc1nc(N)c2c3c(sc2n1)C(c1ccccc1)SC(c1ccccc1)C3 (centres undefined) | nt | 1.1* | nt | 0.7* | nt | nt
